# Screens from PubChem BioAssay.
# Only some compounds are listed: those with a hit (about 2.2% of all), similar ones and a draw of the others.
# ARFGAP1 inhibitor – rat ARFGAP1 inhibition | Q62848 | Arfgap1-stimulated ARF1 GTP hydrolysis, GDP FP detection | inhibition, % at 16.5 µM | 360,000 tested, 0.26% active;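 active = inhibition above a per-plate limit, mean inhibition of low control wells plus 3 SD, cut at about 25% in these data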
# Target sequence (Q62848 1-136 limits assumed): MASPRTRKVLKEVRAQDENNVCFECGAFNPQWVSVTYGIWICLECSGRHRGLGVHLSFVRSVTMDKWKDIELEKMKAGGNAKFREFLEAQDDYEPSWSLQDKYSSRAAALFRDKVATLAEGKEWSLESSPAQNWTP
#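 Assay system: Rat Arfgap1 GAP domain (His6, aa 1-136), purified enzyme | Buffer or medium: HEPES 25 mM pH 7.5, NaCl 150 mM, MgCl2, DTT | Schedule: GTP hydrolysis reaction 2 h at 25 °C | Signal: FP of antibody-bound GDP Alexa 633 tracer, ex 620/em 688 nm | Measure: Percent inhibition of Arfgap1-stimulated GTP hydrolysis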
# ASAP1 inh – inhibitors of human ASAP1 ArfGAP activity; Q9ULH1; 360,000 tested, 0.19% active; inhibition, % at 16.5 µM; ASAP1-stimulated ARF1 GTP hydrolysis, GDP FP detection; in the data active = inhibition above about 25%
# Target sequence (Q9ULH1 325-724 limits assumed): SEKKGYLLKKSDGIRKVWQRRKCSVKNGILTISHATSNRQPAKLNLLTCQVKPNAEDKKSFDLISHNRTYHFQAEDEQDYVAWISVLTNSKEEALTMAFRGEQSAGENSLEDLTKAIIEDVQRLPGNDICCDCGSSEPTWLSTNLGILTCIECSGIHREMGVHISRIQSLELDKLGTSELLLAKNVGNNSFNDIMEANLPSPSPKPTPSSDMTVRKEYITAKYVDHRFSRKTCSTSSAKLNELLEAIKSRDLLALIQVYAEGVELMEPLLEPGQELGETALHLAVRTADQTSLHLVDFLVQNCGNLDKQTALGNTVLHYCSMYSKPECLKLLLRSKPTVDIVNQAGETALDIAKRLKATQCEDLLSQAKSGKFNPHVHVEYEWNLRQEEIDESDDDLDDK
# NadD block – blocks S. aureus nicotinate mononucleotide adenylyltransferase | 360,000 tested, 0.78% active | purified NadD enzyme, colorimetric absorbance read-out | AID 602399 | inhibition, % at 20 µM; in the data active = inhibition above about 26%
# rCAG RNA binder – molecules binding r(CAG) RNA repeats; inhibition, % at 3 µM; 370,000 tested, 1.3% active; r(CAG) RNA repeat, TO-PRO-1 dye displacement fluorescence; AID 651821;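 active = inhibition above the plate cutoff, the mean of all test compounds on that plate plus 3 SD, cut at about 35% in these data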;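 also: higher means more dye released from RNA so lower well fluorescence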
# Hits are given with their value; i = inactive; nt = no result shown.
SMILES,ARFGAP1 inhibitor,ASAP1 inh,NadD block,rCAG RNA binder
O=C1N=C(N2CCC(Cc3ccccc3)CC2)S/C1=C/c1cn[nH]c1-c1ccccc1,i,i,41,i
O=C(CNC(=O)c1ccc([N+](=O)[O-])cc1)N/N=C\c1ccc(OC(=O)c2ccccc2)cc1,i,i,i,i
Oc1ccc(/C=N/Nc2cc(N3CCCC3)nc(N3CCCC3)n2)cc1O,i,i,36,40
Cc1cc(OC(=O)c2c(C)cc(OC(=O)c3c(C)cc(O)cc3O)cc2O)cc(O)c1C(=O)O,i,i,i,68.8
Cc1cc(-c2csc(NC(=O)c3ccc(=O)[nH]c3)n2)c(C)n1Cc1ccco1,i,i,67,i
COc1ccc(/C=C2\SC(=O)N(CC(=O)NNC(=O)c3ccccc3O)C2=O)cc1,i,i,i,i
CCOc1ccc(NC(=O)Nc2nc3ccc(S(C)(=O)=O)cc3s2)cc1,i,i,i,39
N=C1S/C(=C\c2ccccc2F)C(=O)N1c1ccc(F)cc1,i,i,i,i
Cc1ccccc1-c1nnnn1C1CCS(=O)(=O)C1 (centres undefined),i,i,i,i
O=C1C[C@@H](C(=O)Nc2ccc(Cl)cc2)[C@@H](c2ccccc2)O1,nt,nt,nt,i
Cc1ccc(-c2csc(Nc3ccc(C(=O)O)cc3)[n+]2Cc2ccccc2)cc1,i,i,44.3,i
Cc1cc(C)c2nc(-c3ccccn3)cc(C(=O)Nc3ccc(S(=O)(=O)Nc4onc(C)c4C)cc3)c2c1,nt,nt,41,nt
COc1cc(/C=C2/SC(=S)N(CC(=O)O)C2=O)ccc1OCC(=O)Nc1ccc(C)c(C)c1,i,i,30,i
C[C@H]1CCCN1c1ccc2c(c1)OCCCN(C1CC1)S2(=O)=O,nt,nt,nt,i
O=C(CSc1nc2ncc(Br)cc2[nH]1)c1ccc([N+](=O)[O-])cc1,i,i,i,i
Cc1[nH][nH]c(=O)c1C(c1ccc(-c2ccc(C(=O)O)cc2)o1)c1c(C)[nH][nH]c1=O,28,i,i,i
Cc1ccc2c(c1)-c1c(cnn1CC(=O)NCCc1ccc(Cl)cc1)CO2,nt,nt,nt,i
CC1(C(=O)NS(=O)(=O)c2ccccc2Cl)CCN1C(=O)C1(c2ccc(Cl)cc2)CCC1 (centres undefined),i,i,i,47.2
COc1ccc(Cc2nnc(SCC(=O)Nc3c(C)cccc3C)[nH]c2=O)cc1,i,i,i,i
Cc1ccccc1-c1nn[nH]n1,i,i,i,i
CC(C)CNS(=O)(=O)c1cc(C(=O)N2CC(C)OC(C)C2)c(Cl)cc1Cl (centres undefined),i,i,i,i
O=C(O)CN1C(=O)/C(=C\c2cc(Br)ccc2OCc2ccc(Cl)cc2Cl)SC1=S,nt,nt,36.3,nt
CCOC(=O)N1CCN(C(=O)C[C@H]2C[C@@]3(C(=O)OC)C(=C[C@H](C4CCCC4)O[C@@H]3C)N(Cc3ccc(Cl)cc3Cl)C2=O)CC1,nt,nt,nt,i
Cc1ccc(N=Nc2ccc(O)c(P(=O)(c3ccccc3)c3ccccc3)c2)cc1,i,i,34.2,i
C/C(=N\NC(=O)c1c[nH]c2ccccc12)c1ccccn1,i,i,i,i
SMILES,ARFGAP1 inhibitor,ASAP1 inh,NadD block,rCAG RNA binder
CC(C)(C)c1cc(=O)n(-c2ccccc2)[nH]1,29.5,i,i,i
Cc1cc(C)c2nc(-c3ccccn3)cc(C(=O)Nc3ccc(S(=O)(=O)Nc4cc(C)on4)cc3)c2c1,i,i,61,i
COc1cc(C=c2c3ccccc3n3c2cc(-c2ccccc2)[n+]3C)cc(OC)c1OC,i,i,i,i
O=C(O)Cn1c2c(c3ccccc31)CSc1ccc(Cl)cc1-2,i,i,i,58
O=C(NNc1c2ccccc2nc2ccccc12)c1ccc(O)cc1O,i,i,30.8,i
COC(=O)CCCn1cc(CN2CC=CS2(=O)=O)nn1,nt,nt,nt,i
O=C(CSc1nc2ccc([N+](=O)[O-])cc2[nH]1)c1ccc2ccccc2c1,i,i,i,37
CCOc1ccc(-n2ccc(=O)c(C(=O)Nc3ccc(S(=O)(=O)Nc4nccs4)cc3)n2)cc1,i,i,i,68.1
COC(=O)/C=C1\S/C(=N/NC(=O)c2ccccc2)NC1=O,i,i,i,i
Cc1cc(C)c(C2=NOC3c4ccccc4OCC23)c(C)c1 (centres undefined),i,i,nt,i
CCn1c(SCC(=O)Nc2ccc(C(C)C)cc2)nnc1-c1ccc(C(C)(C)C)cc1,nt,nt,nt,i
COc1ccc(/C=C/C(=O)c2ccc(OC)cc2OC)cc1,i,i,i,i
COc1ccc([C@@H]2CC=C(C(=O)O)[C@H](c3ccccc3)N2S(=O)(=O)c2ccccc2C)cc1,i,i,i,36
COC(=O)C1=C(C)N(Cc2ccccc2C(F)(F)F)C(=NCC2CC2)NC1c1ccc(F)cc1 (centres undefined),i,i,nt,i
COc1ccc(/C=C/C(=O)c2cc(Br)ccc2O)cc1OC,i,i,i,i
COc1cc(/C=N/n2c(C)n[nH]c2=S)ccc1OCc1ccc(F)cc1,i,i,i,i
C/C(=C\c1ccccc1F)C1Nc2cccc3cccc(c23)N1,i,i,i,i
COc1ccccc1/C=C1\S/C(=N/NC(=O)c2cccc(Br)c2)NC1=O,i,i,38,i
CC1(c2nnnn2Cc2ccccc2)CCC(=O)N1CCCn1ccnc1 (centres undefined),i,i,i,i
Cc1ccc(NC(=O)OCCN(C)C(=O)Nc2ccc(C)cc2C)c(C)c1,i,i,nt,i
COC(=O)CCCn1cc(CN2CC(N3CCN(Cc4cccc(C)c4)CC3)CS2(=O)=O)nn1 (centres undefined),i,i,i,i
CC(C)(C)NC(=O)C(c1cccc2ccccc12)n1c(=O)c(-c2ccco2)nc2ccccc21 (centres undefined),i,i,nt,44
C=CCn1c(SCC(=O)NCCCC)nc2scc(-c3ccco3)c2c1=O,i,i,38,i
O=C(C1CCCN1S(=O)(=O)c1cccs1)N1CCc2ccccc2C1 (centres undefined),nt,nt,nt,i
O=c1c2c3c(sc2n(CCN2CCOCC2)c(=O)n1C1CCCCC1)CCCCC3,i,i,nt,i
SMILES,ARFGAP1 inhibitor,ASAP1 inh,NadD block,rCAG RNA binder
Cc1ccc(C(=O)NCc2nnc(SCC(=O)Nc3sc4c(c3C#N)CCCC4)n2C)cc1,24.7,i,i,i
COCCn1c(C)cc(/C=N/NC(=O)c2cc3ccccc3cc2O)c1C,nt,nt,35,nt
COCCCN1C(=O)[C@H](CC(=O)NCc2ccc(C)o2)[C@]2(C(=O)OC)CCCCC=C12,nt,nt,nt,i
CCn1c(O)c(C=C2N=c3ccccc3=N2)sc1=S,i,i,i,i
CCOC(=O)C1CCN(C(=O)Nc2ccc3nc(-c4ccco4)c(-c4ccco4)nc3c2)CC1,nt,nt,65.7,nt
COc1ccc(N(CC(C)C)S(=O)(=O)c2nnc(NC(=O)c3ccco3)s2)cc1,i,i,i,76
Cc1cc(C(=O)O[C@@H]2CCC[C@@]3(C(=O)N(Cc4ccccc4)c4ccccc43)[C@H]2NC(=O)CCc2ccccc2)no1,nt,nt,nt,i
CC(C)N(Cc1cn(Cc2ccccc2)nn1)S(=O)(=O)c1ccc(F)cc1Br,nt,nt,nt,i
COC(=O)[C@]12C[C@H](CC(=O)NCCCN3CCCC3=O)C(=O)N(Cc3ccccc3)C1=C[C@H](C(C)C)O[C@@H]2C1CC1,i,i,nt,i
CC(C)(C)NC(=O)C(c1ccc(-c2ccccc2)cc1)n1c(=O)c(-c2ccco2)nc2ccccc21 (centres undefined),i,i,nt,36.7
